Measured values as given in ChEMBL document CHEMBL2086322, “"True" antiandrogens-selective non-ligand-binding pocket disruptors of androgen receptor-coactivator interactions: novel tools for prostate cancer” (J Med Chem, 2012).
Activity calls are given as the source filed them. No cut-off for these calls is given here.

Legend:
[1] = molecular target: T1, Androgen receptor (Homo sapiens) (UniProt P10275); assay: Displacement of fluormone from AR LBD after 4 hrs by fluorescence polarization assay; conditions: concentration not given here
T1 sequence (whole entry): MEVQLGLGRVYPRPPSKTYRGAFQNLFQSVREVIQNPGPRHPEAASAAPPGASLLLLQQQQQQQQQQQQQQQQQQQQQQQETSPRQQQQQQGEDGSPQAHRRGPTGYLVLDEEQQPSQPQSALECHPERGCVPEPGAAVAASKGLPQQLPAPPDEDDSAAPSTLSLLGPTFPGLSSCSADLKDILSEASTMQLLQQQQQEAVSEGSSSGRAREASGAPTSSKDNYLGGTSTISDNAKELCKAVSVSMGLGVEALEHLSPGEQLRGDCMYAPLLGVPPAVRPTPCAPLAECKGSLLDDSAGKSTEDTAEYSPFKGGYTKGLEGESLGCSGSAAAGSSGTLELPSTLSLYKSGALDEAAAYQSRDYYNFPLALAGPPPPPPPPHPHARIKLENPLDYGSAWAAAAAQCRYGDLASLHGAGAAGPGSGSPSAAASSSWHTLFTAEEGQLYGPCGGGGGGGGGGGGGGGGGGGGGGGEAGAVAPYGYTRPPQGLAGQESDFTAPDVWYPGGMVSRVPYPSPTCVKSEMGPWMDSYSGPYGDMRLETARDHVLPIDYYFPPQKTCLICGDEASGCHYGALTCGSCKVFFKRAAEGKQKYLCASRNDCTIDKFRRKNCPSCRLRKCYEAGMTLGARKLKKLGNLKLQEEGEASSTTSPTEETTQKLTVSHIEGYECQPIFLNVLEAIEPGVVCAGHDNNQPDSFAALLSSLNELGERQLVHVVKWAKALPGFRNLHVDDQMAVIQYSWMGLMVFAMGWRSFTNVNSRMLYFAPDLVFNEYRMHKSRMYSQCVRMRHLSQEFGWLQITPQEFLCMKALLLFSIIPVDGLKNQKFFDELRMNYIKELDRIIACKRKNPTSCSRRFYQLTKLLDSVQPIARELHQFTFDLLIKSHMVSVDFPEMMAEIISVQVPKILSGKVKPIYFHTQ

[2] = molecular target: T2, Progesterone receptor (Homo sapiens) (UniProt P06401); assay: Antagonist activity at PR assessed as inhibition of progesterone-induced fluorescent labelled SRC1-4 recruitment at 100 uM after 2 to 4 hrs by TR-FRET assay; type: functional
T2 sequence (whole entry): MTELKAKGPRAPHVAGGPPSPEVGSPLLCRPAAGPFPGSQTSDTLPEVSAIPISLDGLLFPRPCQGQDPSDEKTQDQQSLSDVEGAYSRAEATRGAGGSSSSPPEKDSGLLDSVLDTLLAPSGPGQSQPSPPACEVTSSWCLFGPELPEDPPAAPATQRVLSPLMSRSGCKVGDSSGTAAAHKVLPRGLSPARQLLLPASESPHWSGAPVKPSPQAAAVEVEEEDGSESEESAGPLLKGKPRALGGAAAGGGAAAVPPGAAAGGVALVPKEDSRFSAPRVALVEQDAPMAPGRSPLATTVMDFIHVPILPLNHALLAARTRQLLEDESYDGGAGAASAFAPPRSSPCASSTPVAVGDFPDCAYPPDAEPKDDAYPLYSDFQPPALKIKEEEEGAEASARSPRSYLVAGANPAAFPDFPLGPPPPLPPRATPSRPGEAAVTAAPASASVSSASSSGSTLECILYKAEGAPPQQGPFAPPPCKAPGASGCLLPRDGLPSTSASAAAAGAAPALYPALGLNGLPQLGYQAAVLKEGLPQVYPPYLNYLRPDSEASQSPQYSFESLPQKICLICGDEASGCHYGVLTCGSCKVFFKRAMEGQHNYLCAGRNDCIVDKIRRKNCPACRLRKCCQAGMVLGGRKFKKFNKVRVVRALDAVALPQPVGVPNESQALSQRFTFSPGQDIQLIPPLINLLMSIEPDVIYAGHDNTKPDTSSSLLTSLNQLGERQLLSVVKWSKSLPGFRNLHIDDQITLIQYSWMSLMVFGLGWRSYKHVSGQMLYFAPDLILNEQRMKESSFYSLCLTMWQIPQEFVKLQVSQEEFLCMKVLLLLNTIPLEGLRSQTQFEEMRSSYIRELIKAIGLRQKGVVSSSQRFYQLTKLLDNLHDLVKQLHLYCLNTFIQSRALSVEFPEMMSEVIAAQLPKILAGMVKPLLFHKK
Outline: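 TR-FRET coactivator recruitment with PR ligand-binding domain, fluorescent SRC1-4 peptide and Tb anti-GST antibody, with progesterone at its EC80. Compounds were tested from 100 to 1 μM at 1% DMSO final in coregulator buffer with 5 mM DTT. […] Two independent experiments, each in triplicate; IC50 from variable-slope fit.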

PC-3 = assay: Cytotoxicity against androgen independent human PC3 cells assessed as cell viability at 50 uM after 24 hrs by alamar blue assay; type: functional; conditions: for viability at 50 µM: PC-3, 24 h, read-out: Activity
LNCaP [3] = assay: Cytotoxicity against androgen dependent human LNCAP cells assessed as cell viability at 50 uM after 24 hrs by alamar blue assay; type: functional; conditions: read-out: Activity
[4] = Cytotoxicity against human PWR-1E cells assessed as cell viability at 50 uM after 24 hrs by alamar blue assay; type: cell-based; conditions: read-out: Activity
LNCaP [5] = assay: Antiproliferative activity against androgen dependent human LNCAP cells assessed as reduction of DHT-induced cell count after 5 days by alamar blue assay; type: functional, cell-based
Outline: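 LNCaP cells deprived of steroids for 48 h in phenol red-free RPMI with 10% charcoal-stripped FBS, then seeded at 2 × 10^4 cells/mL. Treated 5 days with compound (10 and 20 μM) with or without 0.1 nM DHT, 0.1% DMSO final. Medium and treatments renewed every second day after PBS washes. Growth read by AlamarBlue; two experiments, n = 6.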

[6] = molecular target: T1, Androgen receptor (Homo sapiens); assay: Antagonist activity at androgen receptor in androgen dependent human LNCAP cells assessed reduction of DHT-induced PSA expression after 2 hrs by ELISA; type: functional, cell-based
[7] = molecular target: T1, Androgen receptor (Homo sapiens); assay: Antagonist activity at androgen receptor in androgen dependent human LNCAP cells assessed reduction of CPA-induced PSA expression after 2 hrs by ELISA; type: functional, cell-based
CWR22R [8] = assay: Antiproliferative activity against human 22Rv1 cells assessed effect on DHT-induced PSA expression after 2 hrs by ELISA; type: functional, cell-based
CWR22R [9] = assay: Antiproliferative activity against human 22Rv1 cells assessed reduction of CPA-induced PSA expression after 2 hrs by ELISA; type: functional, cell-based
[10] = molecular target: T1, Androgen receptor (Homo sapiens); assay: Agonist activity at androgen receptor in human LNCAP cells assessed effect on CPA-induced PSA expression after 2 hrs by ELISA; type: functional, cell-based
[11] = molecular target: T1, Androgen receptor (Homo sapiens); assay: Partial agonist activity at androgen receptor in human LNCAP cells assessed effect on CPA-induced PSA expression after 2 hrs by ELISA; type: functional, cell-based
[12] = molecular target: T1, Androgen receptor (Homo sapiens); assay: Antagonist activity at androgen receptor in androgen dependent human LNCAP cells assessed reduction of CPA-induced PSA expression at 10 uM after 2 hrs by ELISA; type: functional, cell-based

| inhibition [1] | inhibition [2] | Activity [6] | Activity [7] | Activity [10] | Activity [11] | Activity [12] | SMILES | viability at 50 µM (PC-3) | viability at 50 µM (LNCaP [3]) | viability at 24 h, 50 µM [4] | Activity (LNCaP [5]) | Activity (CWR22R [8]) | Activity (CWR22R [9]) | Activity (PC-3) |
| --- | --- | --- | --- | --- | --- | --- | --- | --- | --- | --- | --- | --- | --- | --- |
| 0% | 30% | Dose-dependent effect | Dose-dependent effect | Active | Active | Active | COc1cc(/C=N/NC(=O)c2cc3c(ccc4ccccc43)o2)cc(OC)c1O | 80% | 80% | 80% | Dose-dependent effect | inactive | Active |  |
| 0% | 50% |  |  |  |  |  | O=C(N/N=C/c1cc(Br)ccc1O)c1cc2ccccc2cc1O | 50% | 50% | 50% |  |  |  |  |
|  |  |  |  |  |  |  | CC(=O)O[C@]1(C(C)=O)CC[C@H]2[C@@H]3C=C(Cl)C4=CC(=O)[C@@H]5C[C@@H]5[C@]4(C)[C@H]3CC[C@@]21C |  |  |  |  |  |  | Active |
